From PubChem
Most compounds without a hit are left out; they make up all but 3.7% or so of the library.
TAAR1 agonist – agonists of human TAAR1; actives 0.99% (n = 360,000); CHO RD-HGA16 TAAR1, Fluo-8 calcium fluorescence; vehicle wells 0%, saturating PEA agonist 100%; activation, % at 3 µM;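 active = activation above the mean activation of all test compounds in the run plus 3 SD, cut at about 38% in these data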
Target sequence (Q96RJ0 whole entry, looked up): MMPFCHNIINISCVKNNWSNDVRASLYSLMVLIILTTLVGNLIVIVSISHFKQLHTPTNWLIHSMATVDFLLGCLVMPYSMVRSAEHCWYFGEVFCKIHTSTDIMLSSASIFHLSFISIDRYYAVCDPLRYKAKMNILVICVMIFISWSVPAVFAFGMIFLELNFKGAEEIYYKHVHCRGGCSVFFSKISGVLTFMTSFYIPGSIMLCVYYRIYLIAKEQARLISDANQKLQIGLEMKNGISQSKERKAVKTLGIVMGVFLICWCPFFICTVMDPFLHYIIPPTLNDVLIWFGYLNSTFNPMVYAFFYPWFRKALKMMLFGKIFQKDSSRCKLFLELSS
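Benchmarks: low control DMSO, high control PEA (EC100); System: CHO RD-HGA16 cells carrying human TAAR1 plus Gα16; Detection: Fluo-8 fluorescence, 5 s baseline then 140 s kinetic read; Schedule: 17-24 h plating, Fluo-8 75 min 37 °C, 30 min RT; Read-out basis: % activation from peak over basal fluorescence ratio, DMSO-to-PEA scaled.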
HCV core dimer – HCV core protein dimerization inhibition | TR-FRET GST/Flag-core106 dimerization, 1536-well | actives 0.33% (n = 300,000) | inhibition, % at 5 µM;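 active = inhibition above the mean of all tested compounds plus 3 SD, set per screening campaign, cut at about 45% in these data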
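assay system = GST-tagged and Flag-tagged HCV core protein residues 1-106 | controls = unlabelled core106 and no-GST-core106 wells | incubation = compound-protein-antibody incubation 4 h at 22.5 °C | probe or stimulus = Eu donor and XL665 acceptor anti-tag antibodies | read-out = % inhibition based on acceptor/donor emission ratio | signal = TR-FRET 671 and 617 nm emission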
TAAR1 antag – antagonists of human TAAR1 | Q96RJ0 | CHO RD-HGA16 TAAR1, Fluo-8 calcium fluorescence, antagonist | inhibition, % at 3 µM | actives 1.5% (n = 360,000) | AID 624466;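 active = inhibition above a per-plate cutoff, the mean inhibition of test compounds on that plate plus 3 SD, cut at about 49% in these data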
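System: RD-HGA16 CHO cells with stable hTAAR1 and Gα16 | Probe or stimulus: EC80 β-phenethylamine stimulus | Dosing: 3 µM, single point | Times: Dye loading 75 min at 37 °C, then 30 min room temperature | Measured by: Fluo-8 calcium-sensitive fluorescence | Read-out basis: % inhibition of agonist calcium response | Replicates: n of 1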
rCAG RNA binder – molecules binding r(CAG) RNA repeats; inhibition, % at 3 µM; actives 1.3% (n = 370,000); AID 651821; r(CAG) RNA repeat, TO-PRO-1 dye displacement fluorescence;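 active = inhibition above the plate cutoff, the mean of all test compounds on that plate plus 3 SD, cut at about 35% in these data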;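 note: higher means more dye released from RNA so lower well fluorescence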
HCV NS3 hel inh – blocks Hepatitis C virus NS3 helicase unwinding; inhibition, % at 10.9 µM; NS3 helicase DNA unwinding, Cy5 molecular beacon fluorescence; actives 0.56% (n = 290,000);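 active = inhibition above the mean of all tested compounds plus 3 SD, set per campaign, cut at about 35% in these data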
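Assay system: hepatitis C virus NS3 helicase domain fragment enzyme. Also added: annealed dual-labelled DNA beacon duplex, ATP-started. Timing: 1 h reaction at 25 °C, ATP-initiated. Technique: Cy5 fluorescence at 0 and 60 min, beacon hairpin quenching. Evaluation: % inhibition of unwinding. Replication: one well per compound.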
rCAG binder conf – r(CAG) RNA repeat binding, confirmation; TO-PRO-1 dye displacement fluorescence; AID 652065; shares compounds with rCAG RNA binder; inhibition, % at 3 µM; actives 70% (n = 4,300);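 active = inhibition above a per-plate cutoff, the mean inhibition of sample wells plus 3 SD, cut at about 35% in these data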;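 note: loss of TO-PRO-1 fluorescence as compound displaces dye from 1x1 AA loop RNA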
dCAG dye counter – counter-screen for rCAG RNA binders: DNA CAG dye complex inhibitors. shares compounds with rCAG RNA binder. d(CAG) DNA oligo TO-PRO-1 dye displacement, fluorescence. inhibition, % at 3 µM. actives 94% (n = 4,300). AID 652068;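 active = inhibition above its plate's cutoff, the mean test-well inhibition plus 3 SD, cut at about 4.8% in these data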;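 note: hits displace the dye from DNA and so lower well fluorescence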
A number is an active result; 0 = inactive; - = no result given.

SMILES | TAAR1 agonist | HCV core dimer | TAAR1 antag | rCAG RNA binder | HCV NS3 hel inh | rCAG binder conf | dCAG dye counter
Cn1cc(C2(C)CCOc3ccccc32)c2ccccc21 (stereo not drawn) | - | - | - | 0 | - | - | -
O=C(CCc1ccc(S(=O)(=O)N2CCOCC2)cc1)N/N=C/c1ccc(O)c(O)c1O | 0 | 0 | 0 | 40 | 0 | 46 | 16
Cc1ccc(NS(=O)(=O)c2ccc(C)c(C(=O)Nc3ccc(S(=O)(=O)Nc4onc(C)c4C)cc3)c2)cc1 | 0 | - | 0 | 64 | - | 70 | 35
CCCCNC(=O)C1(C(C)=O)CC(C(=O)OCC)=NO1 (stereo not drawn) | - | - | - | 0 | - | - | -
C=CS(=O)(=O)N(Cc1ccc(C)cc1)[C@@H](CO)C(=O)OC | - | - | - | 0 | - | - | -
COc1ccc(-n2c(SCC(=O)NN=Cc3c(O)ccc4ccccc34)nnc2-c2ccc(C(C)(C)C)cc2)cc1 | - | - | - | 0 | - | - | -
CC(COc1cc(F)cc(C#N)c1)CN1CCC(C(O)(c2ccccc2)c2ccccc2)CC1 (stereo not drawn) | - | - | - | 0 | - | - | -
Cc1ccc(CNC(=O)C2CC(c3ccc([N+](=O)[O-])cc3)=NO2)cc1 (stereo not drawn) | 0 | 0 | 0 | 44 | 0 | 0 | 0
CCCSc1nnc(NC(=O)CSc2sc3c(O)cc(=O)[nH]c3c2C#N)s1 | 0 | 0 | 0 | 65.0 | 0 | 79.5 | 45.5
C=CCn1c(COc2ccccc2)nnc1SCC(=O)Nc1ccc(S(=O)(=O)Nc2cc(C)nc(C)n2)cc1 | - | - | - | 0 | - | - | -
CC(=O)Oc1ccc(/C=C(\NC(=O)c2cccc(Br)c2)C(=O)Nc2ccc(C(=O)O)cc2)cc1 | 0 | 0 | 0 | 50 | - | 0 | 6.4
Cc1c(OCc2nn[nH]n2)ccc2c3c(c(=O)oc12)CCCC3 | 0 | 0 | 0 | 0 | 0 | - | -
Cc1ccc2nc(C(F)(F)F)c(C#N)c(N)c2c1 | 0 | 0 | 0 | 0 | 0 | - | -
O=S(=O)(c1cc(O)ccc1O)c1cccc2c(S(=O)(=O)c3cc(O)ccc3O)cccc12 | 0 | 0 | 0 | 42.8 | - | 36.2 | 24.4
O=C(O)c1cccc(S(=O)(=O)Nc2ccc(OCc3ccccc3)cc2)c1 | 0 | 0 | 0 | 41 | 0 | 0 | 0
C=CCN1C(=O)[C@@H](CC(=O)N2CCC(c3ccccc3)CC2)[C@]2(C(=O)OC)CCCCC=C12 | - | - | - | 0 | - | - | -
COc1ccccc1-n1c(SCC(=O)O)nc2c(sc(=S)n2-c2ccccc2C)c1=O | 0 | 0 | 0 | 0 | 0 | - | -
CSc1ccc(/C=C(\C(=O)O)c2ccc(S(=O)(=O)N3CCCC3)s2)cc1 | 0 | - | 0 | 39 | - | 0 | 10
COCCN(C[C@@H]1[C@H](c2ccccc2)[C@H](CO)N1c1nc(C)c(C)s1)S(=O)(=O)c1ccccc1[N+](=O)[O-] | - | - | - | 0 | - | - | -
O=C(NC1CCCCN(Cc2ccc(Cl)cc2)C1=O)c1ccccc1 (stereo not drawn) | - | - | - | 0 | - | - | -
COc1ccc(C(=O)NC(=S)Nc2ccc(S(=O)(=O)Nc3cc(C)on3)cc2)cc1OC | 0 | 0 | 0 | 35 | 0 | 36 | 6.5
Cc1ccc(S(=O)(=O)CCSc2cccc(C(=O)Nc3ccccc3C(=O)O)c2)cc1 | 0 | 0 | 0 | 80.1 | 0 | 83.2 | 52.2
O=C(NCc1ccccc1)C(c1ccc(F)cc1)N(Cc1ccco1)C(=O)c1ccccn1 (stereo not drawn) | 0 | 0 | 0 | 0 | 0 | - | -
COc1ccc2nc(Nc3ccc4c(c3)OCO4)sc2c1 | 0 | 0 | 0 | 0 | 0 | - | -
CC(C)(C)c1ccc(-c2nnc(SCC(=O)Nc3ccc(S(=O)(=O)Nc4nccs4)cc3)n2Cc2ccco2)cc1 | - | - | - | 51 | - | 47 | 20
SMILES | TAAR1 agonist | HCV core dimer | TAAR1 antag | rCAG RNA binder | HCV NS3 hel inh | rCAG binder conf | dCAG dye counter
Cc1ccc(NC2=Nc3ccccc3N3C2=Nc2c(c(C)nn2-c2ccccc2)C3c2ccc(O)c(O)c2)cc1 (stereo not drawn) | 0 | - | 0 | 57.4 | 0 | 63.5 | 41.6
COc1ccc(C(=O)O)cc1S(=O)(=O)Nc1cc(Cl)ccc1N1CCOCC1 | 0 | - | 0 | 0 | - | - | -
COc1ccc(-c2cc(NC(C)=O)c3ncc(-c4ccc(OC)c(OC)c4)n3c2)c(OC)c1 | 0 | - | 0 | 0 | - | - | -
CCOC(=O)N1CCN(C(=O)C[C@H]2C[C@@]3(C(=O)OC)C(=C[C@H](C(C)C)O[C@@H]3C3CC3)N(Cc3ccc4c(c3)OCO4)C2=O)CC1 | - | - | - | 0 | - | - | -
O=C(Nc1ccc(S(=O)(=O)Nc2cnc3ccccc3n2)cc1)c1ccc([N+](=O)[O-])cc1Cl | 0 | 0 | 0 | 48.7 | 0 | 0 | 6.0
Cc1ccc(-c2cc(C(=O)N3CCOCC3)c3ccccc3n2)o1 | 0 | - | 0 | 0 | - | - | -
